Test [1] has as its target Protein cereblon/Signal transducer and activator of transcription 3 (Homo sapiens, UniProt P40763+Q96SW2). The test can be described thus: Protac activity at CRBN/STAT3 in human MOLM16 cells assessed as degradation of STAT3 incubated for 4 hrs by Western blot analysis. The format is cell-based. The method in brief:
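Molm-16 cells treated 4 h with serially diluted compound. Lysates immunoblotted (SDS–PAGE, PVDF, 5% blocker/TBST, chemiluminescence) for total STAT3 and pSTAT3 Y705. DC50 taken as the concentration reducing total STAT3 by 50%.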

Test [2] addresses T1, Protein cereblon/Signal transducer and activator of transcription 5A (Homo sapiens) (UniProt P42229+Q96SW2). The test is described as follows: Protac activity at CRBN/STAT5A in human MOLM16 cells assessed as degradation of STAT5A at 0.01 to 10 uM incubated for 4 hrs by Western blot analysis. The format is cell-based. The method in brief:
(§1)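 Molm-16 cells treated 4 h with test compound at 0.01–10 μM, or control compounds at 10 μM. Lysates separated by SDS–PAGE, transferred to PVDF, blocked 1 h in 5% blocker/TBST, probed for each STAT protein, and detected by chemiluminescence.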

For test [3], the target named is Protein cereblon/Signal transducer and activator of transcription 6 (Homo sapiens) (UniProt P42226+Q96SW2). The test can be described thus: Protac activity at CRBN/STAT6 in human MOLM16 cells assessed as degradation of STAT6 at 0.01 to 10 uM incubated for 4 hrs by Western blot analysis. The format is cell-based. Summed up:
as §1

In test [4] the target is Protein cereblon/Signal transducer and activator of transcription 4 (Homo sapiens) (UniProt Q96SW2+Q14765). The test is described as follows: Protac activity at CRBN/STAT4 in human SUDHL1 cells assessed as degradation of STAT4 at 0.01 to 10 uM incubated for 18 hrs by Western blot analysis. The format is cell-based. Summed up: (§2)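 SU-DHL-1 cells treated 18 h with test compound at 0.01–10 μM, or control compounds at 10 μM. Lysates separated by SDS–PAGE, transferred to PVDF, blocked 1 h in 5% blocker/TBST, probed for each STAT protein, and detected by chemiluminescence.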
Sequence of Protein cereblon/Signal transducer and activator of transcription 4 (Homo sapiens) (Q14765 whole entry, looked up): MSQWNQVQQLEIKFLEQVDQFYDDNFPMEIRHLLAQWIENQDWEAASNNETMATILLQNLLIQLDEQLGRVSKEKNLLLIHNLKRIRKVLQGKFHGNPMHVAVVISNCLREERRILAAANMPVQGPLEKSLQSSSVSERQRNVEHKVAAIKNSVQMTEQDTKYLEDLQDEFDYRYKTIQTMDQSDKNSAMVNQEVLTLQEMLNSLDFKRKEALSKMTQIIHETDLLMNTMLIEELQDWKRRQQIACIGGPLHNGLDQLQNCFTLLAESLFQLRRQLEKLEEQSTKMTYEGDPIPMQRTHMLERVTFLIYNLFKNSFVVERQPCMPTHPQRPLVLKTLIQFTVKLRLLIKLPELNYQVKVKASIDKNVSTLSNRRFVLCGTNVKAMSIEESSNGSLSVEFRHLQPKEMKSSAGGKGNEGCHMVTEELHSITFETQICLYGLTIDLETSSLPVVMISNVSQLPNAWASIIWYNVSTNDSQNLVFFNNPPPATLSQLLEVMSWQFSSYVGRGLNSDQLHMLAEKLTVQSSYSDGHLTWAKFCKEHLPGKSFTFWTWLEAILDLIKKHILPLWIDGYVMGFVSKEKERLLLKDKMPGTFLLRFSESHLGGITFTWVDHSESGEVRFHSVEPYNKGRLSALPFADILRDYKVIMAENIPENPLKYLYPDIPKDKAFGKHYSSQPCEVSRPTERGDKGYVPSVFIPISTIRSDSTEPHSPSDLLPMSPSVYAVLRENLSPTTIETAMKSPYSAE
Sequence of Protein cereblon/Signal transducer and activator of transcription 4 (Homo sapiens) (Q96SW2 whole entry, looked up): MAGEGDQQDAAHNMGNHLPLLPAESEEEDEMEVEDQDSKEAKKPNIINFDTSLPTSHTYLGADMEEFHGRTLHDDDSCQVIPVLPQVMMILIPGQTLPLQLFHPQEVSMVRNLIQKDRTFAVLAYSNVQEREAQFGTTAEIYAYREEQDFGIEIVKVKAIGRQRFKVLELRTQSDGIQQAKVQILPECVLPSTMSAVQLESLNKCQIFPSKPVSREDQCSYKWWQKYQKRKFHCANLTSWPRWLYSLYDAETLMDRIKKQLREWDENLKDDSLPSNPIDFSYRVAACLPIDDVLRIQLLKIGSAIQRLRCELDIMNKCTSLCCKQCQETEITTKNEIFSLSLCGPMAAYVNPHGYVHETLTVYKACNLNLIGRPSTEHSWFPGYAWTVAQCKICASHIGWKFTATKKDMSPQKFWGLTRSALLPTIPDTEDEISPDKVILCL

Test [5] addresses T1, Protein cereblon/Signal transducer and activator of transcription 5A (Homo sapiens). The test is described as follows: Protac activity at CRBN/STAT5A in human SUDHL1 cells assessed as degradation of STAT5A at 0.01 to 10 uM incubated for 18 hrs by Western blot analysis. In kind it is cell-based. The method in brief:
as §2

The target of test [6] is Protein cereblon/Signal transducer and activator of transcription 5B (Homo sapiens) (UniProt P51692+Q96SW2). The test is described as follows: Protac activity at CRBN/STAT5B in human SUDHL1 cells assessed as degradation of STAT5B at 0.01 to 10 uM incubated for 18 hrs by Western blot analysis. The format is cell-based. Summed up: as §2
Sequence of Protein cereblon/Signal transducer and activator of transcription 5B (Homo sapiens) (P51692 whole entry, looked up): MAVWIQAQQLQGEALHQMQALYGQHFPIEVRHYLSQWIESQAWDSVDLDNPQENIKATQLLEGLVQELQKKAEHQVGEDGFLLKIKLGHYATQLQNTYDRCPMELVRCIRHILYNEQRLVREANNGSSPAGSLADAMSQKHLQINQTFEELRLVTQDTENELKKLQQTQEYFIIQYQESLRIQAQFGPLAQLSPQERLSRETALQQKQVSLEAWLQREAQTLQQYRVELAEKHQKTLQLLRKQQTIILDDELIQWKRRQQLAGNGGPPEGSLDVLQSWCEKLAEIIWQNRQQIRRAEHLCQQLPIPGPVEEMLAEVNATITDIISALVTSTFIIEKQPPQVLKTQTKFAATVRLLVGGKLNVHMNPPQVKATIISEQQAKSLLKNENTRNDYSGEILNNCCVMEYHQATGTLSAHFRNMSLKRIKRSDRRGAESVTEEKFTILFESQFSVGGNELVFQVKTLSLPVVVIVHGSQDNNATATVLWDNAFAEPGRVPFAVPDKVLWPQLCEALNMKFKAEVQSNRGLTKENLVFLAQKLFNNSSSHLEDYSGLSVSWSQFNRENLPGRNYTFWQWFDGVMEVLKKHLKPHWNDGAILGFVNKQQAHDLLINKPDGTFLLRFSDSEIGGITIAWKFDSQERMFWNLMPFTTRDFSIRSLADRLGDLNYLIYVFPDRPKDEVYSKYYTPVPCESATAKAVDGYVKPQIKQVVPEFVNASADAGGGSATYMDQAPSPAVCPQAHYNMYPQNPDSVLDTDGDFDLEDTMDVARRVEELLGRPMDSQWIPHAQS
Sequence of Protein cereblon/Signal transducer and activator of transcription 5B (Homo sapiens) (Q96SW2 whole entry, looked up): as the sequence (Q96SW2 whole entry, looked up) above
The species entered for test [7] is Homo sapiens. The test can be described thus: Selectivity index, ratio of protac activity at CRBN/STAT1 in human MOLM16 cells to protac activity at CRBN/STAT3 in human MOLM16 cells. The format is cell-based. Summed up:
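Molm-16 cells treated 4 h with compound at 0.01–10 μM, or controls at 10 μM. Western blot of lysates: SDS–PAGE, PVDF, 1 h block in 5% blocker/TBST, primary and secondary antibodies, chemiluminescent detection. STAT1, -2, -4, -5A/B and -6 levels read against STAT3 to give degradation selectivity.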

The species named for test [8] is Homo sapiens. The test can be described thus: Selectivity index, ratio of protac activity at CRBN/STAT1 in human SUDHL1 cells to protac activity at CRBN/STAT3 in human SUDHL1 cells. In kind it is cell-based. Summed up: (§3)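 SU-DHL-1 cells treated 18 h with compound at 0.01–10 μM, or controls at 10 μM. Immunoblotting used SDS–PAGE, PVDF transfer, 1 h block in 5% blocker/TBST, primary and secondary antibodies and chemiluminescence. Levels of other STAT family members compared with STAT3 to express degradation selectivity.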

Test [9] is filed under the species Homo sapiens. The test can be described thus: Selectivity index, ratio of protac activity at CRBN/STAT6 in human SUDHL1 cells to protac activity at CRBN/STAT3 in human SUDHL1 cells. In kind it is cell-based. Summed up:
as §3

For test [10], the target named is T2, Signal transducer and activator of transcription 1-alpha/beta (Homo sapiens, UniProt P42224).
T2 sequence (P42224 whole entry): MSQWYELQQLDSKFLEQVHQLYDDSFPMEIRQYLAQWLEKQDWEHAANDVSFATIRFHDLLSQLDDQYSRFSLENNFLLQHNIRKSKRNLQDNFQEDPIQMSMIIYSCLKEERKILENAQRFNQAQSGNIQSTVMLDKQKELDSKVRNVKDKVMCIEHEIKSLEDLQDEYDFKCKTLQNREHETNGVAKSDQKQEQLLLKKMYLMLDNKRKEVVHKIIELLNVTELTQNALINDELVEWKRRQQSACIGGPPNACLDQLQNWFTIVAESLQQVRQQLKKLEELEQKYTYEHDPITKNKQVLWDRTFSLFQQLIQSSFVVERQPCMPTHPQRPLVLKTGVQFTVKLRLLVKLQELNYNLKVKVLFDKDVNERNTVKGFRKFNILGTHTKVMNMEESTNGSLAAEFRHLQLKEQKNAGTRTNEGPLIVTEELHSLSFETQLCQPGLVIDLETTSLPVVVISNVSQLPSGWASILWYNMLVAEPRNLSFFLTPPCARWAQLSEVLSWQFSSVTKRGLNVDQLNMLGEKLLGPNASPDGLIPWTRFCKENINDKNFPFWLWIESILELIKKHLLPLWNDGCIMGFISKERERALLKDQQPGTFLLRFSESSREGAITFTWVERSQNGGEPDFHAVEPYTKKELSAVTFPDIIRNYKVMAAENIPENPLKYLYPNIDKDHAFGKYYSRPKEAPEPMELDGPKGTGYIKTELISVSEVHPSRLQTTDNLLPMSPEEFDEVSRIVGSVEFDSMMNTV
The test is described as follows: Binding affinity to recombinant human His/SUMO-tagged STAT1 (132 to 713 residues) expressed in Escherichia coli Rosetta (DE3) incubated for 1 hr by fluorescence polarization assay.

Activity calls are given as the source filed them. No cut-off for these calls is given here.

T1 sequence (P42229 whole entry, looked up): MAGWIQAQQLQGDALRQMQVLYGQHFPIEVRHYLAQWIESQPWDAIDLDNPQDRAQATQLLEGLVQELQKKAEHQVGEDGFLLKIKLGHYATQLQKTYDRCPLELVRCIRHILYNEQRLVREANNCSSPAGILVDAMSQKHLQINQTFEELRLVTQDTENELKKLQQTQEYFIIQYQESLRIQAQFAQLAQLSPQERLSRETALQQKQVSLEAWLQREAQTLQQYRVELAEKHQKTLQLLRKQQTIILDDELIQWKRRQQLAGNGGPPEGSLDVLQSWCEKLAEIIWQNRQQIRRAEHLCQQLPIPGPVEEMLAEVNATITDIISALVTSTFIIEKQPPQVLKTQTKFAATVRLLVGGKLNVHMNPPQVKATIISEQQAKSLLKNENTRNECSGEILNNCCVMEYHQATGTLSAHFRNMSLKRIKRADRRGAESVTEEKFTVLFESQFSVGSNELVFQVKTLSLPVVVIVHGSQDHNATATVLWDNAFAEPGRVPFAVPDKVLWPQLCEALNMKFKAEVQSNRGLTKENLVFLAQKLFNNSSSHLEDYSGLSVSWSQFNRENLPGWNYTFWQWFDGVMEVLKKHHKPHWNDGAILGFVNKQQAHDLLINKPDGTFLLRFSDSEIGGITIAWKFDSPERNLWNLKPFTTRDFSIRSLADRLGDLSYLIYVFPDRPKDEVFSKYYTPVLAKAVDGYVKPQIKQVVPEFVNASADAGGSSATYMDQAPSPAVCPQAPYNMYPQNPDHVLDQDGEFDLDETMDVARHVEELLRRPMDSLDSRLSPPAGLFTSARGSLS
T1 sequence (Q96SW2 whole entry, looked up): as the sequence (Q96SW2 whole entry, looked up) above
Sequence of Protein cereblon/Signal transducer and activator of transcription 3 (P40763 whole entry): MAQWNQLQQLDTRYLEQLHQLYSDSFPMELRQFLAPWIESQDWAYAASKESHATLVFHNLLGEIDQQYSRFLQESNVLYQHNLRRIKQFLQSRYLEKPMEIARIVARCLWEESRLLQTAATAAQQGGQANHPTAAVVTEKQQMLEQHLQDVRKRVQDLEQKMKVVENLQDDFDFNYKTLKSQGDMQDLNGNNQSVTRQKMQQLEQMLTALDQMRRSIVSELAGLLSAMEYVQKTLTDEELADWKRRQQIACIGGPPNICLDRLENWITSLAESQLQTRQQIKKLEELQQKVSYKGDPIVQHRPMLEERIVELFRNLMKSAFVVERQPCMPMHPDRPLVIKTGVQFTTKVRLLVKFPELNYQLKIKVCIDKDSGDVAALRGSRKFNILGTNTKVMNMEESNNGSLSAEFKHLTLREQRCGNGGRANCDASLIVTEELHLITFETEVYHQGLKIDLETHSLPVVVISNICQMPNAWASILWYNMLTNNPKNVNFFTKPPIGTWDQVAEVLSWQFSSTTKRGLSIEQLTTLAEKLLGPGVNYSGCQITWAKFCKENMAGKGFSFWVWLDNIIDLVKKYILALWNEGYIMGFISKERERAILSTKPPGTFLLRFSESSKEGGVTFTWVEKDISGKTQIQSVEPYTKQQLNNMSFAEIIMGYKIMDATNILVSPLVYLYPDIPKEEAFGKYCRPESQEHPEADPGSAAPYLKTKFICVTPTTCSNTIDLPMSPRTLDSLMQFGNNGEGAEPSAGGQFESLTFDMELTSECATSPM
Sequence of Protein cereblon/Signal transducer and activator of transcription 3 (Q96SW2 whole entry): as the sequence (Q96SW2 whole entry, looked up) above
Sequence of Protein cereblon/Signal transducer and activator of transcription 6 (Homo sapiens) (P42226 2-847 limits assumed): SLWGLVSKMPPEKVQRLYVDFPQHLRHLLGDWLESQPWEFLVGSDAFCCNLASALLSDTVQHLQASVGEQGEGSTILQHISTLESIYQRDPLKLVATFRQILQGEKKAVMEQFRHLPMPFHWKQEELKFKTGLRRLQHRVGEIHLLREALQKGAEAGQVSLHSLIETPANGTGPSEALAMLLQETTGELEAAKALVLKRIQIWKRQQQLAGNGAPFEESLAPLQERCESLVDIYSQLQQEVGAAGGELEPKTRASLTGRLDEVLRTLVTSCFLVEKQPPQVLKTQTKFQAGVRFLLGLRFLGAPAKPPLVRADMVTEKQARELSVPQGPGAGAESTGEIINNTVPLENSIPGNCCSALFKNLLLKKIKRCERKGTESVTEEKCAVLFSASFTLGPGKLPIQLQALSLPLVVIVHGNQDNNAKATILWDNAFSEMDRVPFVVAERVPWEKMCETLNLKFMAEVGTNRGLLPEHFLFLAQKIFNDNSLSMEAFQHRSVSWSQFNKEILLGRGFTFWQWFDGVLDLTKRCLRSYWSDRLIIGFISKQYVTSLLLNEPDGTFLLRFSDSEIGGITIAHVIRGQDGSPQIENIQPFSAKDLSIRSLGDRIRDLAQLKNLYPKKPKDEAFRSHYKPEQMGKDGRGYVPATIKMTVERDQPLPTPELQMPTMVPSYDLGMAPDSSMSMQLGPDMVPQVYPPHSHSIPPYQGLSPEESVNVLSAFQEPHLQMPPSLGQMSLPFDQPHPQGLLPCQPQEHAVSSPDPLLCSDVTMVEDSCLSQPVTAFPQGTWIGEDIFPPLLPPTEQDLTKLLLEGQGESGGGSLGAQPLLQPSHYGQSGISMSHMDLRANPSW
Sequence of Protein cereblon/Signal transducer and activator of transcription 6 (Homo sapiens) (Q96SW2 whole entry partner): as the sequence (Q96SW2 whole entry, looked up) above

With `NC(=O)CC[C@H](NC(=O)[C@@H]1CC[C@@H]2CCN(C(=O)CCCCCC#Cc3cccc4c3CN(C3CCC(=O)NC3=O)C4=O)C[C@H](NC(=O)c3cc4cc(C(F)(F)P(=O)(O)O)ccc4[nH]3)C(=O)N21)C(=O)NC(c1ccccc1)c1ccccc1` (stereo not given in full), the DC50 in test [1] was determined as 60 nM. Also, the result in test [2], in test [3], in [4], in test [5] and in test [6] was inactive. In addition, the Ratio in test [7], in test [8] and in test [9] was greater than 100 in each case. Further, the equilibrium dissociation constant (Kd) in [10] amounted to 1000 nM.

Values taken from ChEMBL document CHEMBL4354826, “Structure-Based Discovery of SD-36 as a Potent, Selective, and Efficacious PROTAC Degrader of STAT3 Protein” (J Med Chem, 2019).
